Screens: PubChem, The Scripps Research Institute Molecular Screening Center
OXTR agonist = human OXTR agonists, primary screen, fluorescence, CHO-OTR cells, Fluo-8 calcium; Oxytocin receptor (Homo sapiens), P30559; Fluo-8 calcium fluorescence; normalized: DMSO 0%, oxytocin 100%; activation, % at 3 µM; 0.32% of 320,000 active; AID 2435, 2010;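 active = activation above the mean of all tested compounds plus 3 SD, cutoff set per screening run, cut at about 20% in these data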;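 also: peak over basal fluorescence ratio from a 100 s FLIPR kinetic read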
OXTR potentiate = human OXTR potentiators, primary screen, fluorescence, CHO-OTR cells, Fluo-8 calcium; 0.061% of 320,000 active; AID 2445, 2010; Fluo-8 calcium fluorescence, potentiator mode; 0% = oxytocin EC15, 100% = EC100; activation, % at 3 µM;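 active = activation above that plate's cutoff, the mean activation of tested compounds plus 3 SD, cut at about 6.6% in these data, passing the limit was not always enough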
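System: human OTR in CHO cells / Also added: sub-maximal oxytocin, roughly EC15 / Control set: EC15 oxytocin low, 75 nM oxytocin high / Schedule: 6 min compound pre-incubation at room temperature, 100 s kinetic read / Compound: single-point 3.0 µM / Replication: singlicate / Technique: Fluo-8 calcium dye fluorescence / Read-out basis: % activation of max/min ratio relative to oxytocin controls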
V1R ag counter = agonists of human V1a receptor, primary screen, counter-screen for OXTR agonist project, fluorescence, CHO-V1R cells | 0.25% of 320,000 active | Vasopressin V1a receptor (Homo sapiens), P37288 | AID 2797, 2010 | Fluo-8 calcium fluorescence, agonist mode; 0% DMSO, 100% 3 nM vasopressin | activation, % at 3 µM;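 active = activation above the mean activation of all tested compounds plus 3 SD, per screening run, cut at about 20% in these data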;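 also: signal is peak over basal fluorescence ratio across a 100 second FLIPR read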
Target sequence (P37288 whole entry, looked up): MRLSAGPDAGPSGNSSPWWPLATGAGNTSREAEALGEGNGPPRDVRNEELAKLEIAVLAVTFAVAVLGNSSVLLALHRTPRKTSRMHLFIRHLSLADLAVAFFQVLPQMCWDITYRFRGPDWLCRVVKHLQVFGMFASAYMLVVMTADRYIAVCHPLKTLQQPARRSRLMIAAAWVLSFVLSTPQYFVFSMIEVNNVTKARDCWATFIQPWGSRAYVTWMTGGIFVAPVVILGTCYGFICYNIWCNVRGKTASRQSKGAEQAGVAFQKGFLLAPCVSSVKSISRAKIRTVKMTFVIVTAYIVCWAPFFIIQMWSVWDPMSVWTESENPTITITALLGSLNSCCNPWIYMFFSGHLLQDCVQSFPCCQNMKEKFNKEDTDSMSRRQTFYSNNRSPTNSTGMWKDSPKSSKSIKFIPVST
OX1R antag-1 = antagonists of human orexin 1 receptor (OX1R); Orexin/Hypocretin receptor type 1 (Homo sapiens), O43613; OX1R-expressing cells, FRET antagonist read-out; inhibition, % at 6.6 µM; 1.8% of 330,000 active; in the data active = inhibition mostly above about 38%, no sharp cut-off; inactive = mostly below about 40%
OX1R antag-2 = OX1R (HCRTR1) antagonists, primary screen, fluorescence, CHO/OX1R cells, Fluo-8 calcium, orexin A; Orexin/Hypocretin receptor type 1 (Homo sapiens), O43613; Fluo-8 calcium fluorescence; inhibition, % at 5 µM; 0.43% of 330,000 active; AID 434989, 2010;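 active = inhibition above its plate's threshold, mean inhibition of all tested compounds on the plate plus 3 SD, cut at about 37% in these data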
CHO parental Ca = ATP-evoked calcium signal inhibitors, parental CHO, primary screen, counter-screen for OX1R antagonist project, cell-based, fluorescence, Fluo-8 calcium dye | parental CHO-K1, ATP-induced calcium, Fluo-8 fluorescence | inhibition, % at 5.6 µM | 0.63% of 330,000 active;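 active = inhibition above that plate's mean sample inhibition plus 3 SD, cut at about 26% in these data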
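Test system: untransfected parental CHO cell line; also added: ATP stimulus; dosing: 5.6 µM, single dose; signal: calcium-sensitive Fluo-8 fluorescence; measure: percent inhibition of ATP-evoked calcium rise, normalized to controls; benchmarks: low control ATP plus DMSO, high control DMSO only; replication: one well per compound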
OXTR ag confirm = human OXTR agonists, confirmation, fluorescence, CHO-OTR cells, triplicate; 20% of 390 active; activation, % at 3 µM; shares compounds with OXTR agonist; AID 434963, 2010; Fluo-8 calcium fluorescence, agonist;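 active = mean activation above about 20% derived from the earlier single-dose screen, limit read from the data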;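 also: peak over minimum fluorescence ratio per well during a 100 second FLIPR read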
V1R ag counter 3x = V1a receptor agonists, calcium signal, counter-screen for OXTR agonist project, triplicate, fluorescence, CHO-V1R cells; Fluo-8 calcium fluorescence; 10% of 390 active; AID 434991, 2010; shares compounds with OXTR agonist; activation, % at 3 µM;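 active = mean activation over triplicate exceeds the hit threshold set in the earlier primary screen, cut at about 20% in these data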;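 also: peak over basal fluorescence ratio within a 100 second read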
Each line names hits and unclear results; the compound was inactive in the other large screens (follow-up assays come after a bar, where shown). Rows were chosen to be rich in hits. Some 2.7% of all compounds tested hit in one or more screens of this group.

O=[N+]([O-])c1ccc2c(c1)nc1n2CCCCC1	none
O=Cc1[nH]c2ccccc2c1N(C(=O)CCl)c1ccc([N+](=O)[O-])cc1	OXTR agonist 21.1 | OXTR ag confirm inactive | V1R ag counter 3x inactive
CCc1ccc(NC(=O)NCc2cccnc2)cc1	none
C[C@H]1CC[C@H]2C(=O)N[C@H](Cc3ccccc3)C(=O)N2[C@@H]1c1ccccc1	OXTR agonist 30 | OXTR ag confirm inactive | V1R ag counter 3x inactive
CN1CCN(C2Cc3ccccc3Sc3cc(C(F)(F)F)ccc32)CC1 (stereo unspecified)	OXTR agonist 24 | OXTR ag confirm inactive | V1R ag counter 3x inactive
N#Cc1ccccc1N=C1CCCN1Cc1ccccc1	none
CCOC(=O)C1=C(C)N(C)C(=O)NC1c1cc2c(cc1[N+](=O)[O-])OCO2 (stereo unspecified)	none
O=c1c2ccccc2ncn1-c1ccc([N+](=O)[O-])cc1[N+](=O)[O-]	OXTR agonist 21, OX1R antag-1 58 | OXTR ag confirm inactive | V1R ag counter 3x inactive
Cc1ccc(-c2nn(-c3ccccc3)cc2CSC(=N)N)cc1	OXTR agonist 23.7 | OXTR ag confirm inactive | V1R ag counter 3x inactive
COC(=O)c1ccc(Oc2ccc(C(F)(F)F)cn2)cc1	none
COc1cccc(CC(=O)OCC(=O)N(C)CC(=O)Nc2ccccc2Cl)c1	none
CCCC/C(C)=N/NC(=O)CN(c1ccc(Br)cc1)S(=O)(=O)c1ccccc1	none
O=C(N/N=C/c1cn(-c2cccs2)nc1-c1ccccc1)c1ccccc1Cl	none
Cn1ncc2c(O/N=C(\N)c3ccc(C(F)(F)F)cc3)ncnc21	OX1R antag-1 48.3
N#Cc1cc2c(=O)n3ccccc3nc2n(-c2ccc(Cl)cc2)c1=O	none
COc1ccc(S(=O)(=O)N(n2c(C)nnc2-n2nc(C)cc2C)S(=O)(=O)c2ccc(OC)cc2)cc1	OXTR agonist 21.2 | OXTR ag confirm inactive | V1R ag counter 3x inactive
O=C(CCCN1C(=O)/C(=C/c2ccccc2Cl)SC1=S)N1CCOCC1	none
O=C(O)c1cccc(NC(=O)c2cn(-c3ccccc3)nc2-c2cc3ccccc3o2)c1	OXTR agonist 20 | OXTR ag confirm inactive | V1R ag counter 3x inactive
O=C(Nc1ccc(Nc2ccccc2)cc1)c1ccccc1	none
CC(C)CNC(=S)NC(=O)c1csc([N+](=O)[O-])c1	none
CCCCc1cc(=O)oc2c(CN(C)C)c(O)ccc12	none
COC(=O)c1ccc(/C=C/C(=O)OCC(=O)Nc2sccc2C(N)=O)cc1	OX1R antag-1 56
Cc1ccc(CNC(=O)CCc2cn(C)c3ccccc23)cc1	none
Cc1ccc(S(=O)(=O)N2CCOCC2)cc1NC(=O)Nc1ccc([N+](=O)[O-])cc1	none
CCn1c2ccccc2c2nnc(SCC(N)=O)nc21	none
OCCN1CCN(C2CCC(c3ccc(F)cc3)c3ccc(F)cc32)CC1 (stereo unspecified)	OXTR agonist 31.4 | OXTR ag confirm inactive | V1R ag counter 3x inactive
Cn1c(=O)c2[nH]c(COc3ccc(C(C)(C)C)cc3)nc2n(C)c1=O	OX1R antag-2 46, CHO parental Ca 54
CCCc1ccc2oc(C(=O)N(C)CCn3ccnc3C)c(C)c2c1	none
COc1ccc(CNn2c(-c3cccc(C)c3)nc3ccccc3c2=O)cc1OC	none
COc1ccc(/C=N/NC(=O)CNC(=O)c2ccncc2)cc1OC	none
COc1ccc(/C=C2\SC(=O)N(CC(=O)NCCCn3ccnc3)C2=O)cc1	none
O=C(Nc1cccc([N+](=O)[O-])c1)Nc1ccc2c(c1)CCC2	OX1R antag-1 61.6, CHO parental Ca 43.2
N#CCCn1nc(-c2ccc(Cl)cc2)cc1Nc1ccccc1NC(=O)C(F)(F)F	OXTR agonist 24 | OXTR ag confirm inactive | V1R ag counter 3x inactive
CC(Oc1cccc(Cl)c1)C(=O)Nc1ccc(S(=O)(=O)N(C)C2CCN(C)CC2)cc1 (stereo unspecified)	OXTR agonist 22.1 | OXTR ag confirm inactive | V1R ag counter 3x inactive
CN(c1ccccc1)c1ccc(/C=C/[N+](=O)[O-])cc1	OXTR agonist 28.8, OX1R antag-2 78.4, CHO parental Ca 62.9 | OXTR ag confirm 25.6 | V1R ag counter 3x 32.4
COc1ccc(C(=O)CSc2nnc(Cn3cnc4ccccc43)o2)cc1	OXTR agonist 19.8, CHO parental Ca 38.2 | OXTR ag confirm inactive | V1R ag counter 3x inactive
O=[N+]([O-])c1ccc(N2CCN(Cc3ccccc3)CC2)s1	none
CCOC(=O)c1[nH]c(C)c(C(=O)OCC(=O)NC(C)c2ccc(F)cc2)c1C (stereo unspecified)	none
CCCCC[n+]1ccn(C2=C([O-])c3ccccc3C(=O)/C2=N\S(=O)(=O)c2ccc(Cl)cc2)c1	none
COc1ccc(C(=O)NCC(=O)OCc2ccc([N+](=O)[O-])cc2)cc1	none
COc1ccc(NC(=O)[C@@H]2CCCN2S(=O)(=O)c2ccccc2F)cc1S(=O)(=O)N1CCCCC1	none
Cc1onc(-c2ccccc2)c1C(=O)Nc1ncc([N+](=O)[O-])s1	OXTR agonist 20.6 | OXTR ag confirm inactive | V1R ag counter 3x inactive
CCCC(=O)c1ccc(N2CCN(C(=O)c3ccccc3Br)CC2)c(F)c1	OXTR agonist 19.6, CHO parental Ca 52.1 | OXTR ag confirm inactive | V1R ag counter 3x inactive
CCOC(=O)C1C(C(=O)OC)=C(C(=O)OC)c2ccccc2N1S(=O)(=O)C(F)(F)F (stereo unspecified)	none (no result: OXTR agonist, OXTR potentiate, V1R ag counter)
Cc1cc(SCC(=O)OCC(=O)N(C)C2CCS(=O)(=O)C2)c(C)cc1Br (stereo unspecified)	OXTR agonist 21.1 | OXTR ag confirm inactive | V1R ag counter 3x inactive
O=C(COC(=O)CNS(=O)(=O)c1ccccc1)Nc1ncc(Cl)cc1Cl	none
COc1ccc(S(=O)(=O)Cc2ccc(C(=O)N3CCN(c4ccc(Cl)cc4)CC3)o2)cc1	CHO parental Ca 40.5
CCOc1ccc(NC(=O)C(C)Oc2ccc(C#N)cc2)cc1S(=O)(=O)N1CCCC1 (stereo unspecified)	OXTR agonist 19.6 | OXTR ag confirm inactive | V1R ag counter 3x inactive
COc1cccc(OC)c1C(=O)Nc1cccc(NC(=O)c2cccs2)c1	none
COc1ccc(S(=O)(=O)Cc2ccc(C(=O)NC3CCCCC3)o2)cc1	none
COc1cc(OC)c(OC)cc1CCC(C)NCCC(c1ccccc1)c1ccccc1 (stereo unspecified)	OXTR agonist 21.7 | OXTR ag confirm inactive | V1R ag counter 3x inactive
O=C(OCC(=O)N1CCOCC1)c1cc2ccccc2oc1=O	OX1R antag-1 46.2
CSc1cccc(NS(=O)(=O)c2ccc3c(c2)CCN3C(C)=O)c1	OXTR agonist 20, CHO parental Ca 64 | OXTR ag confirm inactive | V1R ag counter 3x inactive
Cc1ccc(/C=c2/sc3nnc(-c4ccccc4Cl)n3c2=O)o1	none
